# Assays:
# Staphylococcus aureus [1] = assay: Antimicrobial activity against methicillin-resistant Staphylococcus aureus ATCC 33591 assessed as bacterial growth inhibitions by CLSI protocol based microdilution method; format: functional
# [2] = tested on: Staphylococcus epidermidis; assay: Antimicrobial activity against methicillin-resistant Staphylococcus epidermidis ATCC 700296 assessed as bacterial growth inhibitions by CLSI protocol based microdilution method; format: functional
# Enterococcus faecalis [3] = assay: Antibiofilm activity against Enterococcus faecalis ATCC 29212 assessed as destruction of biofilm formation at 1 times MIC after 24 hrs by crystal violet staining based assay relative to control; format: functional
# How it was run: (§1)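 Overnight culture brought to 0.5 McFarland in PBS, diluted 1:100 in CAMHB with 1% glucose. Inhibition: cells plus compound (in DMSO) at 2x, 1x, 0.5xMIC, 24 h at 35 °C, triplicate. Destruction: 24 h biofilm grown without drug, washed, fresh medium with compound, further 24 h. Then washed, dried, 0.1% crystal violet, solubilized in 33% acetic acid, OD 620 nm. Controls are DMSO-only and broth-only wells.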
# [4] = Toxicity in CD1 mouse assessed as effect on total protein level at 50 mg/kg, ip administered as single dose measured after 24 hrs; format: organism-based; conditions: in vivo
# How it was run: (§2)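 Male CD-1 mice, 8 weeks, 32–37 g, n = 10 per dose. Single IP injection at 5, 20 or 50 mg/kg in 0.9% saline, filter-sterilized; saline vehicle group. Blood taken by cardiac puncture 24 h later. 14 plasma markers measured on a chemistry panel, reported as mean ± SE. Toxicity judged by significance versus controls, normal ranges, dose-dependence and consistency across organ markers.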
# Staphylococcus aureus [5] = assay: Antimicrobial activity against methicillin-susceptible Staphylococcus aureus ATCC 25923 assessed as bacterial growth inhibitions by CLSI protocol based microdilution method; format: functional
# [6] = Toxicity in CD1 mouse assessed as blood plasma albumin level at 50 mg/kg, ip administered as single dose measured after 24 hrs; format: organism-based; conditions: in vivo; how it was run: as §2
# Staphylococcus aureus [7] = assay: Bactericidal activity against Staphylococcus aureus ATCC 33591 assessed as reduction bacterial growth at 4X MIC measured after 4 hrs by time-kill kinetic assay; format: functional
# How it was run: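 Log-phase culture diluted to ~5 × 10^6 CFU/ml in warm CAMHB, exposed at 4xMIC, 35 °C. 20 µl samples every 2 h, 10-fold dilutions to 10^-5, 6 × 6 drop plating. CFU/ml counted after 18–24 h at 35 °C; triplicate.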
# Bacillus subtilis = assay: Antimicrobial activity against Bacillus subtilis ATCC 6623 assessed as bacterial growth inhibitions by CLSI protocol based microdilution method; format: functional
# How it was run: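 Broth microdilution starting at 50 µg/ml with 2-fold serial dilutions; run in triplicate.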
# [8] = Toxicity in CD1 mouse assessed as effect on blood urea nitrogen level at 50 mg/kg, ip administered as single dose measured after 24 hrs; format: organism-based; conditions: in vivo; how it was run: as §2
# Staphylococcus aureus [9] = assay: Antimicrobial activity against Staphylococcus aureus ATCC 29213 assessed as inhibition of cell wall synthesis at 2 times MIC measured by liquid scintillation counter; format: functional
# How it was run: (§3)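 Early-exponential cells resuspended in M9 minimal medium, drug (40x stock) in triplicate, 30 min pre-incubation at 37 °C. [14C]N-acetylglucosamine 0.4 µCi/reaction for 45 min at 37 °C. Stopped with 8% SDS, heated 95 °C 30 min, spotted on nitrocellulose, washed with 0.1% SDS, then scintillation counted.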
# Enterococcus faecium [10] = assay: Antimicrobial activity against vancomycin-resistant Enterococcus faecium clinical isolate 1091282 by CLSI-based broth microdilution assay; format: functional
# Enterococcus faecalis [11] = assay: Antibiofilm activity against Enterococcus faecalis ATCC 29212 assessed as inhibition of biofilm formation at 2 times MIC after 24 hrs by crystal violet staining based assay relative to control; format: functional; design: scale not given: the % may be the effect or the level left; how it was run: as §1
# [12] = Toxicity in CD1 mouse assessed as effect on calcium level at 50 mg/kg, ip administered as single dose measured after 24 hrs; format: organism-based; conditions: in vivo; how it was run: as §2
# [13] = Toxicity in CD1 mouse assessed as effect on total bilirubin level at 50 mg/kg, ip administered as single dose measured after 24 hrs; format: organism-based; conditions: in vivo; how it was run: as §2
# Enterococcus faecium [14] = assay: Antimicrobial activity against vancomycin-resistant Enterococcus faecium clinical isolate 1094112 by CLSI-based broth microdilution assay; format: functional
# [15] = Toxicity in CD1 mouse assessed as effect on alanine transferase level at 50 mg/kg, ip administered as single dose measured after 24 hrs; format: organism-based; conditions: in vivo; how it was run: as §2
# Staphylococcus aureus [16] = assay: Antimicrobial activity against methicillin-sensitive Staphylococcus aureus ATCC 29213 by CLSI-based broth microdilution assay; format: functional
# [17] = Toxicity in CD1 mouse assessed as effect on alkaline phosphatase level in blood at 50 mg/kg, ip administered as single dose measured after 24 hrs; format: organism-based; conditions: in vivo; how it was run: as §2
# Enterococcus faecium [18] = assay: Antimicrobial activity against vancomycin-resistant Enterococcus faecium clinical isolate 1091563 by CLSI-based broth microdilution assay; format: functional
# Enterococcus faecalis [19] = assay: Antimicrobial activity against vancomycin-susceptible Enterococcus faecalis ATCC 29212 assessed as bacterial growth inhibitions by CLSI protocol based microdilution method
# Enterococcus faecium [20] = assay: Antimicrobial activity against vancomycin-resistant Enterococcus faecium clinical isolate 1100440 by CLSI-based broth microdilution assay; format: functional
# Enterococcus faecium [21] = assay: Antimicrobial activity against vancomycin-resistant Enterococcus faecium ATCC 700221 assessed as bacterial growth inhibitions by CLSI protocol based microdilution method; format: functional
# Staphylococcus aureus [22] = assay: Inhibition of lipid synthesis in Staphylococcus aureus ATCC 29213 at 4 times MIC measured by liquid scintillation counter; format: functional
# How it was run: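 Early-exponential cells in CAMHBII with drug in triplicate. Lipids extracted with chloroform/water, centrifuged, organic phase dried, then scintillation counted.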
# Enterococcus faecium [23] = assay: Antimicrobial activity against vancomycin-resistant Enterococcus faecium clinical isolate 1091720 by CLSI-based broth microdilution assay; format: functional
# Staphylococcus aureus [24] = assay: Antimicrobial activity against methicillin-resistant Staphylococcus aureus ATCC 700699 assessed as bacterial growth inhibitions by CLSI protocol based microdilution method; format: functional
# Staphylococcus aureus [25] = assay: Antimicrobial activity against Staphylococcus aureus ATCC 29213 assessed as inhibition of cell wall synthesis at 4 to 8 times MIC measured by liquid scintillation counter; format: functional; how it was run: as §3
# Staphylococcus aureus [26] = assay: Antimicrobial activity against antibiotic-resistant Staphylococcus aureus BM-2312 assessed as bacterial growth inhibitions by CLSI protocol based microdilution method; format: functional
# Enterococcus faecalis [27] = assay: Antibiofilm activity against Enterococcus faecalis ATCC 29212 assessed as inhibition of biofilm formation at 2 times MIC after 24 hrs by crystal violet staining based assay relative to control
# Staphylococcus aureus [28] = assay: Antimicrobial activity against methicillin-resistant Staphylococcus aureus ATCC 33592 assessed as bacterial growth inhibitions by CLSI protocol based microdilution method; format: functional
# [29] = Selectivity index, ratio of IC50 for cytotoxicity against human HEK-293T cells to MIC of antimicrobial activity against methicillin-susceptible Staphylococcus aureus ATCC 25923; format: toxicity, cell-based; conditions: read-out: Selectivity Index
structure (smiles),measurement,setting,value
O=C(O)c1ccc(-n2cc(CNc3cc(F)cc(C(F)(F)F)c3)c(-c3ccc(C(F)(F)F)cc3)n2)cc1,MIC,Staphylococcus aureus [1],0.39 µg/mL
same,MIC,[2],1.56 µg/mL
same,Activity,Enterococcus faecalis [3],75%
same,Activity,[4],Non-Toxic
same,MIC,Staphylococcus aureus [5],0.39 µg/mL
same,Activity,[6],Non-Toxic
same,Activity,Staphylococcus aureus [7],3 log10CFU/ml
same,MIC,Bacillus subtilis,0.78 µg/mL
same,Activity,[8],Non-Toxic
same,inhibition (INH),Staphylococcus aureus [9],39.5%
same,MIC,Enterococcus faecium [10],2 µg/mL
same,Activity,Enterococcus faecalis [11],90%
same,Activity,[12],Non-Toxic
same,Activity,[13],Non-Toxic
same,MIC,Enterococcus faecium [14],4 µg/mL
same,Activity,[15],Non-Toxic
same,MIC,Staphylococcus aureus [16],2 µg/mL
same,Activity,[17],Non-Toxic
same,MIC,Enterococcus faecium [18],4 µg/mL
same,MIC,Enterococcus faecalis [19],1.56 µg/mL
same,MIC,Enterococcus faecium [20],4 µg/mL
same,MIC,Enterococcus faecium [21],0.78 µg/mL
same,inhibition (INH),Staphylococcus aureus [22],100%
same,MIC,Enterococcus faecium [23],4 µg/mL
same,MIC,Staphylococcus aureus [24],0.78 µg/mL
same,inhibition (INH),Staphylococcus aureus [25],>80%
same,MIC,Staphylococcus aureus [26],0.78 µg/mL
same,inhibition (INH),Enterococcus faecalis [27],90%
same,MIC,Staphylococcus aureus [28],0.78 µg/mL
same,selectivity ratio,[29],13
